Target: Recombinant angiotensin converting enzyme 2 (rACE2) (Homo sapiens, UniProt Q9BYF1)
Experiment: ACE2 proteolysis assay of pyr‐1‐apelin‐13 and APLN analogues
Format: in vitro ADME
Conditions: rACE2 in Tris buffer pH 8.0; HPLC coupled with MALDI‐TOF; Figures S8 and S9
Method in brief: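 Quenched with 100 mmol/L EDTA pH 7.0. C18 reverse-phase HPLC, 10–45% acetonitrile/0.1% TFA, detection at 220 nm. Hydrolysis taken from substrate and product peak areas; masses confirmed by MALDI-TOF.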

Recombinant angiotensin converting enzyme 2 (rACE2), sequence (Q9BYF1 18-805): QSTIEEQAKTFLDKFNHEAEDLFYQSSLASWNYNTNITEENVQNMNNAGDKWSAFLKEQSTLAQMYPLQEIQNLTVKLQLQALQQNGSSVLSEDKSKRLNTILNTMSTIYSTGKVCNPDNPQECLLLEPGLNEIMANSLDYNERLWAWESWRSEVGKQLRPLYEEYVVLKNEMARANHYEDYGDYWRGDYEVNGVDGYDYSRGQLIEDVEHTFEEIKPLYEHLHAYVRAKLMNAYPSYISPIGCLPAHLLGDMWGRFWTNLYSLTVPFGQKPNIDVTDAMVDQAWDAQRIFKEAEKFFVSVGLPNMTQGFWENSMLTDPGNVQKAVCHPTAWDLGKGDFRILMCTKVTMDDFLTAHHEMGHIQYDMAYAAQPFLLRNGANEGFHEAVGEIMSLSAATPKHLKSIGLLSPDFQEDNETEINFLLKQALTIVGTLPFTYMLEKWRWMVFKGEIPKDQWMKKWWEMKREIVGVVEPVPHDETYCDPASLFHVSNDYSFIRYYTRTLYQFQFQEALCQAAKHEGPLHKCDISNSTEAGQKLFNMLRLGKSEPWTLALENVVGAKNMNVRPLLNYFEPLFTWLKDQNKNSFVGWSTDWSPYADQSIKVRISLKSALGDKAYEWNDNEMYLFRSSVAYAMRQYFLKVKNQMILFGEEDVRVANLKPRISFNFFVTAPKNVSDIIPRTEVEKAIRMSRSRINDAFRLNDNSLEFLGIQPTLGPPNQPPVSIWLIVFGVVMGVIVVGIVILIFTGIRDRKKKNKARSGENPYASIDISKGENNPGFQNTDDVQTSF

pyr‐1‐apelin‐13 (QRPRLSHKGPMPF; Apelin-13 N-terminal pyroglutamate; UniProt Q9ULZ1 65-77, looked up, fragment)
susceptibility to ACE2‐mediated proteolysis (result in words): efficient ACE2‐mediated cleavage

Reference: publication PMC3828798 (Journal of the American Heart Association: Cardiovascular …, 2013)
